Legend:
[1] = tested on: Aspergillus flavus; assay: Antifungal activity against Aspergillus flavus assessed as mycelial growth at 20 uL after 4 to 12 days by agar disk diffusion method relative to untreated control; assay type: functional
How it was run: (§1)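 Aspergillus flavus, isolated from feeds, was grown on PDA plates seeded with 6 mm mycelial plugs from 10-day cultures. Three paper disks per dish carried either 60 µL pure essential oil or 60, 40 or 20 µL of single major oil constituents. Plates were sealed and incubated in the dark at 22 °C. Average colony diameter was read at 4, 8 and 12 days against water-impregnated disk controls.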

[2] = tested on: Aspergillus flavus; assay: Antifungal activity against Aspergillus flavus assessed as mycelial growth at 60 uL after 4 to 12 days by agar disk diffusion method relative to untreated control; assay type: functional; how it was run: as §1

| Compound | Activity [1] [%] | Activity [2] [%] |
| --- | --- | --- |
| CC1=CC[C@H](C(C)C)C=C1 [ALPHA-PHELLANDRENE] | 0 | 0 |
| CC1=CC=C(C(C)C)CC1 [ALPHA-TERPINENE] | 0 | 0 |
| CC1=CC[C@@H](C(C)(C)O)CC1 [ALPHA-TERPINEOL] | 100 | 100 |
| CC1=CCC(O)(C(C)C)CC1 (configuration not stated) [TERPINEOL] | 100 | 100 |
| CC1=CCC(C(C)C)=CC1 [GAMMA-TERPINENE] | 0 | 0 |
| CC1=CCC(=C(C)C)CC1 [TERPINOLENE] | 0 | 0 |
